Among the data in ChEMBL document CHEMBL3045293, “Effect of the herbicides terbuthylazine and glyphosate on photosystem II photochemistry of young olive (Olea europaea) plants” (J Agric Food Chem, 2011) are Activity and Ratio values, retold here.

Type in all cases: organism-based
Series [1] deals with Olea europaea. The series can be described thus: Toxicity in young Olea europaea (olive) plants assessed as effect on maximum quantum efficiency of photosystem II at 3 kg/ha measured at midday 24 hr post dose. As to conditions: in vivo. An outline of the steps:
(§1)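 Leaves of potted young olive plants; herbicide applied to the soil surface 24 h after olive-mill waste (OW) amendment; triplicate pots; untreated pots without herbicide or OW as controls. Modulated chlorophyll fluorescence (portable fluorimeter) read at 24 h, 15 days and 60 days. Light- and dark-adapted parameters taken at dawn (1–7 μmol m2 s1) and midday (1700 μmol m2 s1), after 30 min dark adaptation in leaf-clips.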

Series [2] relates to Olea europaea. The experiment in a line: Toxicity in young Olea europaea (olive) plants assessed as reduction in intracellular CO2 level at 3 kg/ha measured 15 days post dose in presence of oil Olea europaea (olive)-mill waste. As to conditions: in vivo, 360 h. An outline of the steps: (§2)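 Gas exchange (net photosynthetic rate, stomatal conductance, intercellular CO2) measured on young olive plants in triplicate pots. Herbicide was applied to the soil surface 24 h after OW addition, and pots without herbicide or OW served as controls. Readings were taken 24 h, 15 days and 60 days after treatment. Values are mean ± SE, n = 9, compared by Tukey test (P < 0.05).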

Series [3] deals with Olea europaea. The series can be described thus: Toxicity in young Olea europaea (olive) plants assessed as reduction in photosynthetic rate at 3 kg/ha measured 15 days post dose in presence of oil Olea europaea (olive)-mill waste. As to conditions: in vivo, 360 h. An outline of the steps:
as §2

Series [4] concerns Olea europaea. The experiment in a line: Toxicity in young Olea europaea (olive) plants assessed as reduction in photosynthetic rate at 3 kg/ha measured 60 days post dose. Conditions: in vivo, 1440 h. Summed up:
as §2

Series [5] has as its system Olea europaea. The series can be described thus: Toxicity in young Olea europaea (olive) plants assessed as effect on maximum quantum efficiency of photosystem II at 3 kg/ha measured 15 days post dose. As to conditions: in vivo, 360 h. An outline of the steps: as §1
Series [6] concerns Olea europaea. The experiment in a line: Toxicity in young Olea europaea (olive) plants assessed as reduction in intracellular CO2 level at 3 kg/ha measured 60 days post dose in presence of oil Olea europaea (olive)-mill waste. Conditions: in vivo, 1440 h. Summed up:
as §2

Series [7] relates to Olea europaea. The experiment in a line: Toxicity in young Olea europaea (olive) plants assessed as reduction in photosynthetic rate at 3 kg/ha measured 15 days post dose. As to conditions: in vivo, 360 h. An outline of the steps: as §2
Series [8] deals with Olea europaea. The experiment in a line: Toxicity in young Olea europaea (olive) plants assessed as induction of chronic photoinhibition of photosystem II at 3 kg/ha measured 60 days post dose in presence of oil Olea europaea (olive)-mill waste. As to conditions: in vivo, 1440 h.
Series [9] deals with Olea europaea. The experiment in a line: Toxicity in young Olea europaea (olive) plants assessed as induction of chronic photoinhibition of photosystem II at 3 kg/ha measured 60 days post dose. Conditions: in vivo, 1440 h.
In series [10] the test system is Olea europaea. The series can be described thus: Toxicity in young Olea europaea (olive) plants assessed as reduction in quantum efficiency of photosystem II at 3 kg/ha measured 15 days post dose. Conditions: in vivo, 360 h. Summed up: as §1
The test system of series [11] is Olea europaea. The experiment in a line: Toxicity in young Olea europaea (olive) plants assessed as reduction in intracellular CO2 level at 3 kg/ha measured 60 days post dose. Conditions: in vivo, 1440 h. An outline of the steps:
as §2

Series [12] concerns Olea europaea. The series can be described thus: Toxicity in young Olea europaea (olive) plants assessed as reduction in intracellular CO2 level at 3 kg/ha measured 15 days post dose. As to conditions: in vivo, 360 h. An outline of the steps:
as §2

The subject of series [13] is Olea europaea. The series can be described thus: Toxicity in young Olea europaea (olive) plants assessed as reduction in photosynthetic rate at 3 kg/ha measured 60 days post dose in presence of oil Olea europaea (olive)-mill waste. As to conditions: in vivo, 1440 h. Summed up:
as §2

In series [14] the test system is Olea europaea. The series can be described thus: Toxicity in young Olea europaea (olive) plants assessed as reduction in stomatal conductance at 3 kg/ha measured 60 days post dose. Conditions: in vivo, 1440 h. Summed up:
as §2

Series [15] deals with Olea europaea. The series can be described thus: Toxicity in young Olea europaea (olive) plants assessed as reduction in stomatal conductance at 3 kg/ha measured 15 days post dose. Conditions: in vivo, 360 h. Summed up: as §2
Series [16] deals with Olea europaea. The experiment in a line: Toxicity in young Olea europaea (olive) plants assessed as reduction in non-photochemical quenching photosystem II at 3 kg/ha measured 15 days post dose. As to conditions: in vivo, 360 h. An outline of the steps:
as §1

For series [17], the system named is Olea europaea. The series can be described thus: Toxicity in young Olea europaea (olive) plants assessed as reduction in maximum quantum efficiency of photo system measured by Fv/Fm ratio 2 at 3 kg/ha measured 60 days post dose (reference value: 0.8). Conditions: in vivo, 1440 h. Summed up: as §1
For series [18], the system named is Olea europaea. The series can be described thus: Toxicity in young Olea europaea (olive) plants assessed as reduction in quantum efficiency of photosystem II at 3 kg/ha measured 60 days post dose. Conditions: in vivo, 1440 h. An outline of the steps: as §1
Series [19] has as its system Olea europaea. The experiment in a line: Toxicity in young Olea europaea (olive) plants assessed as reduction in non-photochemical quenching photosystem II at 3 kg/ha measured 60 days post dose. Conditions: in vivo, 1440 h. Summed up: as §1
Series [20] has as its system Olea europaea. The experiment in a line: Toxicity in young Olea europaea (olive) plants assessed as stomatal conductance at 3 kg/ha measured 15 days post dose in presence of oil Olea europaea (olive)-mill waste. As to conditions: in vivo, 360 h. An outline of the steps: as §2
For series [21], the system named is Olea europaea. The experiment in a line: Toxicity in young Olea europaea (olive) plants assessed as stomatal conductance at 3 kg/ha measured 60 days post dose in presence of oil Olea europaea (olive)-mill waste. As to conditions: in vivo, 1440 h. An outline of the steps: as §2

For the compound `O=C(O)CNCP(=O)(O)O` [GLYPHOSATE], the Activity result in [1] was “Toxic”; in [2], “Toxic”; in series [3], “Toxic”; in [4] it was “Non-toxic”; in [5] it was “Toxic”; in [6] it was “Non-toxic”. Moreover, the Activity result in [7], in series [8], in series [9], in series [10], in [11] and in series [12] was “Non-toxic” in each case. Moreover, the Activity entry in series [13], in series [14], in [15] and in series [16] was “Non-toxic” in each case.

On to `CCNc1nc(Cl)nc(NC(C)(C)C)n1` [Terbuthylazine], for which the Ratio in series [17] turned out to be 0.6. For the same compound, the Activity entry in series [1] is on record as “Toxic”; in [2], “Non-toxic”; in [18], “Toxic”; in [19], “Toxic”; in series [20], “Non-toxic”; in series [3] it was “Non-toxic”. Further, the Activity result is recorded as “Toxic” in [4]; “Toxic” in series [5]; “Non-toxic” in [6]; “Toxic” in series [7]; “Non-toxic” in series [8]; “Toxic” in series [9]. Further, the Activity result in series [10] is “Non-toxic”; in series [11], “Non-toxic”; in series [12], “Toxic”; in series [13], “Non-toxic”; in series [14] it was “Non-toxic”; in series [15], “Toxic”. The Activity result in [16] and in series [21] was “Non-toxic” each time.
